The species named for one test is Homo sapiens. The experiment in a line: Inhibition of canonical NF-kB signaling pathway in human THP1 cells assessed as reduction in LPS-induced IkBalpha degradation preincubated for 60 mins followed by LPS addition measured after 30 mins by immunoblot analysis. In kind it is cell-based. The method in brief:
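THP-1 cells in RPMI-1640 with 10% FBS. Cells exposed 60 min to compound, then 30 min to LPS 1 µg/mL. Lysates immunoblotted at 20 µg/lane for IκBα and β-actin, with ECL detection. Band signals normalized as % of control; apparent IC50 by non-linear regression; mean ± SD of three independent experiments.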

For test [1], the target named is T1, Inhibitor of nuclear factor kappa-B kinase subunit beta (Homo sapiens) (UniProt O14920).
T1 sequence (whole entry): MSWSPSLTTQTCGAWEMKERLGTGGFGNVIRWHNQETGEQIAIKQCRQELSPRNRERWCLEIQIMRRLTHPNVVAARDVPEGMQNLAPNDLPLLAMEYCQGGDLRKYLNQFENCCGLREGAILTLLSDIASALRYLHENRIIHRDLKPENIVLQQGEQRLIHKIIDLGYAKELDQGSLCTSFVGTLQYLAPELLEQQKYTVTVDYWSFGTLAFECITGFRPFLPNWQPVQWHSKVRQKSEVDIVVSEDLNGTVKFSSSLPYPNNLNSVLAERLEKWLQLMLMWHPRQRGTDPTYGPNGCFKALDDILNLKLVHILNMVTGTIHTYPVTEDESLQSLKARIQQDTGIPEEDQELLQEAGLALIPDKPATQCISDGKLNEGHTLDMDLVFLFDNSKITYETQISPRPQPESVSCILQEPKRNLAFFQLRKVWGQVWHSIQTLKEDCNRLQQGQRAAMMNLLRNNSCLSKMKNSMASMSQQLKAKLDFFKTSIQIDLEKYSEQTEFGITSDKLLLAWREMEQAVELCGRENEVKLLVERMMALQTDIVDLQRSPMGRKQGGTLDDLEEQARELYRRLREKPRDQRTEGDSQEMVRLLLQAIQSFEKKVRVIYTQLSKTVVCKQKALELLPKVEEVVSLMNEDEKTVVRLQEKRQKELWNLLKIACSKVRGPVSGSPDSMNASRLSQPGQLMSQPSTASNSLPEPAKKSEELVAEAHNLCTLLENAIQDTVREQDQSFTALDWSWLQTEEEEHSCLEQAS
As to the kind of experiment: Inhibition of human IKKbeta at 100 uM using ERLLDDRHDSGLDSMKDEE as substrate after 60 mins in presence of ATP by ADP-Glo kinase assay relative to control.

Test [2] has as its target Inhibitor of NF-kappa-B kinase (IKK) (Homo sapiens) (UniProt O14920+O15111+Q9Y6K9). As to the kind of experiment: Inhibition of IKKbeta/IKKalpha/NEMO complex immunoprecipated from TNFalpha-stimulated human Jurkat cells at 100 uM relative to control.
Test [3] deals with T1, Inhibitor of nuclear factor kappa-B kinase subunit beta (Homo sapiens). The experiment in a line: Induction of IKKbeta phosphorylation at S177/181 residues in TNFalpha-stimulated human Jurkat cells at 10 uM preincubated for 60 mins followed by TNFalpha-stimulation for 20 mins by immunoblot analysis. In kind it is cell-based. The method in brief: (§1)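 Jurkat E6.1 cells in X-VIVO 15 with 10% FBS, passages 5–10, were pretreated 60 min with 10 µM compound (DMSO vehicle), then stimulated 20 min with TNFα 15 ng/mL. Lysates were made with protease and phosphatase inhibitors, 20 µg/lane was run on 12% SDS-PAGE, and IKKα/IKKβ phosphorylation was detected by immunoblot with ECL. Three independent experiments were run.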
In general terms: A western blot detects proteins with antibodies after separation by electrophoresis.

The target in test [4] is T2, Inhibitor of nuclear factor kappa-B kinase subunit alpha (Homo sapiens) (UniProt O15111).
T2 sequence (whole entry): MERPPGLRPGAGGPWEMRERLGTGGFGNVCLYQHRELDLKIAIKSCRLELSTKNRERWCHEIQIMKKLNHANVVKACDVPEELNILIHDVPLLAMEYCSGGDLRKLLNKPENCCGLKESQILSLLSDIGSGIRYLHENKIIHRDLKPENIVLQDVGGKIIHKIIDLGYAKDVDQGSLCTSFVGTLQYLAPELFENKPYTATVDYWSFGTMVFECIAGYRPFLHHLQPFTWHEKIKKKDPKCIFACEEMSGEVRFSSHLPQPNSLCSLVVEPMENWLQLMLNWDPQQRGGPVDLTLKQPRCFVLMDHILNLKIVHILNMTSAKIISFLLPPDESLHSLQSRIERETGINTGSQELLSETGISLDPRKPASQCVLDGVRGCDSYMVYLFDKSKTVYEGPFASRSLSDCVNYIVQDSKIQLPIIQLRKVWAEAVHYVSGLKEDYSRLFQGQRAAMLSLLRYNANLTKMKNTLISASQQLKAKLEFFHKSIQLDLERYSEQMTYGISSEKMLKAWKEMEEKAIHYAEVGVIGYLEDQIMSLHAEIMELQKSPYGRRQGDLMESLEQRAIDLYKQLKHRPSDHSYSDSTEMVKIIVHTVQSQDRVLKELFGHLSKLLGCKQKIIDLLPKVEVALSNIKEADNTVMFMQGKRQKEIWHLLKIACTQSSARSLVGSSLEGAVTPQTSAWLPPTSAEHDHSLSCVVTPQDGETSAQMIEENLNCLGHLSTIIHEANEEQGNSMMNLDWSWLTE
As to the kind of experiment: Induction of IKKalpha phosphorylation at S176/180 residues in TNFalpha-stimulated human Jurkat cells at 10 uM preincubated for 60 mins followed by TNFalpha-stimulation for 20 mins by immunoblot analysis. In kind it is cell-based. The method in brief:
as §1

The record followed here is ChEMBL document CHEMBL4261552, “4-Hydroxy-N-[3,5-bis(trifluoromethyl)phenyl]-1,2,5-thiadiazole-3-carboxamide: a novel inhibitor of the canonical NF-κB cascade” (Medchemcomm, 2017).

Activity calls are given as the source filed them. The calls are words filed in the database; no cut-off is given here.

As a reminder, the inhibition is the drop in the measured response relative to a control, in per cent. `O=C(Nc1cc(C(F)(F)F)cc(C(F)(F)F)c1)c1nsnc1O`: the inhibition result in the test filed under Homo sapiens was “Dose-dependent effect”.
Take `O=C(Nc1cc(C(F)(F)F)cc(C(F)(F)F)c1)c1cc(Cl)ccc1O` [IMD-0354]: the values for the inhibition in test [1] and in test [2] were 5.43% and 40%, respectively. The outcome in test [3] and in test [4] was Active.
